Laboratory results as given in ChEMBL document CHEMBL5329147, “Synthesis of tryptanthrin appended dispiropyrrolidine oxindoles and their antibacterial evaluation” (RSC Med Chem, 2023).
Converted amounts (≈) assume the structure as drawn.

Assays:
Format in all cases: functional
Staphylococcus aureus [1] = assay: Antibacterial activity against vancomycin resistant Staphylococcus aureus […] 4 assessed as bacterial growth inhibition incubated for 18 to 24 hrs by broth microdilution method; settings: time 18-24 hrs
Procedure, shortened: (§1)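 CLSI broth microdilution in MHBII; overnight starter cultures (single MHA colony, 37 °C, shaking) adjusted by OD600 to 10^6 CFU/mL. Compounds from DMSO stocks (10 mg/mL), two-fold series 64–0.5 mg/L. Incubation 37 °C, 18-24 h. MIC = lowest concentration with no visible growth. Three independent determinations, each in duplicate.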

Staphylococcus aureus [2] = assay: Antibacterial activity against vancomycin resistant Staphylococcus aureus […] 12 assessed as bacterial growth inhibition incubated for 18 to 24 hrs by broth microdilution method; settings: time 18-24 hrs; procedure, shortened: as §1
Staphylococcus aureus [3] = assay: Bactericidal activity against Staphylococcus aureus ATCC 29213 assessed as reduction in bacterial load at 10 times of MIC incubated for 24 hrs by time kill analysis; parameters: scale not given: the % may be the effect or the level left
Procedure, shortened: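 Time-kill assay. ~10^6 CFU/mL in MHBII was exposed to 1X and 10X MIC, 37 °C with shaking for 24 h. Samples were taken at 0, 1, 6 and 24 h, serially diluted in PBS, plated on MHA and incubated 37 °C 18–20 h. Colonies were counted as CFU/mL survivors. Three repeats in duplicate; mean plotted.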

Staphylococcus aureus [4] = assay: Antibacterial activity against Staphylococcus aureus ATCC 29213 assessed as bacterial growth inhibition incubated for 18 to 24 hrs by broth microdilution method; settings: time 18-24 hrs
Procedure, shortened: (§2)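 CLSI broth microdilution. Overnight starter cultures (single colony, MHBII, 37 °C, shaking 18–24 h) were diluted by OD600 to 10^6 CFU/mL in MHBII. Two-fold dilutions from […] were made from 10 mg/mL DMSO stocks, then incubated 37 °C for 18-24 h. The MIC was the lowest concentration with no visible growth. Three independent runs, duplicate samples.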

Staphylococcus aureus [5] = assay: Synergistic antibacterial activity against Staphylococcus aureus ATCC 29213 assessed as bacterial growth inhibition incubated for 24 hrs in presence of (S)-8''-Bromo-1-ethyl-1'-methyl-2,12''-dioxo-12''H-dispiro[indoline-3,4'-pyrrolidine-2',6''-indolo[2,1-b]quinazoline]-3',3'-dicarbonitrile by checkerboard assay
Procedure, shortened: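 Checkerboard in 96-well plates: two-fold serial dilutions, one agent along abscissa, partner antibiotic along ordinate. Wells received ~10⁵ CFU/mL S. aureus ATCC 29213 in MHBII. Incubation 37 °C, 24 h. ΣFIC = FIC A + FIC B, each FIC being combination MIC divided by MIC alone.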

Acinetobacter baumannii = assay: Antibacterial activity against Acinetobacter baumannii BAA-1605 assessed as bacterial growth inhibition incubated for 18 to 24 hrs by broth microdilution method; settings: time 18-24 hrs; procedure, shortened: as §2
Pseudomonas aeruginosa = assay: Antibacterial activity against Pseudomonas aeruginosa ATCC 27853 assessed as bacterial growth inhibition incubated for 18 to 24 hrs by broth microdilution method; settings: time 18-24 hrs; procedure, shortened: as §2
Klebsiella pneumoniae = assay: Antibacterial activity against Klebsiella pneumoniae BAA 1705 assessed as bacterial growth inhibition incubated for 18 to 24 hrs by broth microdilution method; settings: time 18-24 hrs; procedure, shortened: as §2
Escherichia coli = assay: Antibacterial activity against Escherichia coli ATCC 25922 assessed as bacterial growth inhibition incubated for 18 to 24 hrs by broth microdilution method; settings: time 18-24 hrs; procedure, shortened: as §2
Staphylococcus aureus [6] = assay: Antibacterial activity against methicillin resistant Staphylococcus aureus NRS 129 assessed as bacterial growth inhibition incubated for 18 to 24 hrs by broth microdilution method; settings: time 18-24 hrs; procedure, shortened: as §1
Staphylococcus aureus [7] = assay: Antibacterial activity against methicillin sensitive Staphylococcus aureus ATCC 29213 assessed as bacterial growth inhibition incubated for 18 to 24 hrs by broth microdilution method; settings: time 18-24 hrs; procedure, shortened: as §1
Staphylococcus aureus [8] = assay: Antibacterial activity against methicillin resistant Staphylococcus aureus NRS 193 assessed as bacterial growth inhibition incubated for 18 to 24 hrs by broth microdilution method; settings: time 18-24 hrs; procedure, shortened: as §1
Staphylococcus aureus [9] = assay: Antibacterial activity against methicillin resistant Staphylococcus aureus NRS 198 assessed as bacterial growth inhibition incubated for 18 to 24 hrs by broth microdilution method; settings: time 18-24 hrs; procedure, shortened: as §1
Staphylococcus aureus [10] = assay: Antibacterial activity against methicillin resistant Staphylococcus aureus NRS 194 assessed as bacterial growth inhibition incubated for 18 to 24 hrs by broth microdilution method; settings: time 18-24 hrs; procedure, shortened: as §1
Staphylococcus aureus [11] = assay: Antibacterial activity against methicillin resistant Staphylococcus aureus NRS 191 assessed as bacterial growth inhibition incubated for 18 to 24 hrs by broth microdilution method; settings: time 18-24 hrs; procedure, shortened: as §1
Staphylococcus aureus [12] = assay: Antibacterial activity against methicillin resistant Staphylococcus aureus NRS 119 assessed as bacterial growth inhibition incubated for 18 to 24 hrs by broth microdilution method; settings: time 18-24 hrs; procedure, shortened: as §1
Staphylococcus aureus [13] = assay: Antibacterial activity against methicillin resistant Staphylococcus aureus NRS 186 assessed as bacterial growth inhibition incubated for 18 to 24 hrs by broth microdilution method; settings: time 18-24 hrs; procedure, shortened: as §1
Staphylococcus aureus [14] = assay: Antibacterial activity against methicillin resistant Staphylococcus aureus NRS 192 assessed as bacterial growth inhibition incubated for 18 to 24 hrs by broth microdilution method; settings: time 18-24 hrs; procedure, shortened: as §1
[15] = Staphylococcus aureus, ATCC 29213, read-out: MIC

CN[C@H](CC(C)C)C(=O)N[C@H]1C(=O)N[C@@H](CC(N)=O)C(=O)N[C@H]2C(=O)N[C@H]3C(=O)N[C@H](C(=O)N[C@H](C(=O)O)c4cc(O)cc(O)c4-c4cc3ccc4O)[C@H](O)c3ccc(c(Cl)c3)Oc3cc2cc(c3O[C@@H]2O[C@H](CO)[C@@H](O)[C@H](O)[C@H]2O[C@H]2C[C@](C)(N)[C@H](O)[C@H](C)O2)Oc2ccc(cc2Cl)[C@H]1O [VANCOMYCIN]
MIC (Staphylococcus aureus [1]): > 64 µg/mL
MIC (Staphylococcus aureus [2]): > 64 µg/mL
Activity (Staphylococcus aureus [3]): 100%

CO[C@H]1/C=C/O[C@@]2(C)Oc3c(C)c(O)c4c(O)c(c(/C=N/N5CCN(C)CC5)c(O)c4c3C2=O)NC(=O)/C(C)=C\C=C\[C@H](C)[C@H](O)[C@@H](C)[C@@H](O)[C@@H](C)[C@H](OC(C)=O)[C@@H]1C [RIFAMPIN]
MIC (Staphylococcus aureus [4]; [15]): 0.008 µg/mL (≈ 0.00972 µM)
MIC (Staphylococcus aureus [5]): 0.008 µg/mL

CCN1C(=O)[C@@]2(CN(C)C3(c4cc(I)ccc4-n4c3nc3ccc(Cl)cc3c4=O)C2(C#N)C#N)c2ccccc21 (stereo not given in full)
MIC (Staphylococcus aureus [4]; [15]): 1 µg/mL (≈ 1.52 µM)
MIC (Acinetobacter baumannii): > 64 µg/mL
MIC (Pseudomonas aeruginosa): > 64 µg/mL
MIC (Klebsiella pneumoniae): > 64 µg/mL
MIC (Escherichia coli): > 64 µg/mL

CCN1C(=O)[C@]2(c3ccccc31)C(Cc1ccccc1)NC1(c3cc(Br)ccc3-n3c1nc1ccccc1c3=O)C2(C#N)C#N (stereo not given in full)
MIC (Staphylococcus aureus [4]; [15]): 0.25 µg/mL (≈ 0.383 µM)
MIC (Acinetobacter baumannii): > 64 µg/mL
MIC (Pseudomonas aeruginosa): > 64 µg/mL
MIC (Klebsiella pneumoniae): > 64 µg/mL
MIC (Escherichia coli): > 64 µg/mL

CCN1C(=O)[C@@]2(CN(C)C3(c4ccccc4-n4c3nc3ccccc3c4=O)C2(C#N)C#N)c2ccccc21 (stereo not given in full)
MIC (Staphylococcus aureus [4]; [15]): 1 µg/mL (≈ 2.01 µM)
MIC (Acinetobacter baumannii): > 64 µg/mL
MIC (Pseudomonas aeruginosa): > 64 µg/mL
MIC (Klebsiella pneumoniae): > 64 µg/mL
MIC (Escherichia coli): > 64 µg/mL

CC(C)(O/N=C(\C(=O)N[C@@H]1C(=O)N2C(C(=O)[O-])=C(C[n+]3ccccc3)CS[C@H]12)c1csc(N)n1)C(=O)O [CEFTAZIDIME]
MIC (Staphylococcus aureus [4]; [15]): 8 µg/mL (≈ 14.6 µM)
MIC (Staphylococcus aureus [5]): 8 µg/mL

CCN1C(=O)[C@]2(c3cc(Cl)ccc31)C(Cc1c[nH]c3ccccc13)NC1(c3cc(Cl)ccc3-n3c1nc1ccccc1c3=O)C2(C#N)C#N (stereo not given in full)
MIC (Staphylococcus aureus [4]; [15]): 0.25 µg/mL (≈ 0.366 µM)
MIC (Acinetobacter baumannii): > 64 µg/mL
MIC (Pseudomonas aeruginosa): > 64 µg/mL
MIC (Klebsiella pneumoniae): > 64 µg/mL
MIC (Escherichia coli): > 64 µg/mL

C[C@H]1COc2c(N3CCN(C)CC3)c(F)cc3c(=O)c(C(=O)O)cn1c23 [LEVOFLOXACIN ANHYDROUS]
MIC (Staphylococcus aureus [1]): > 64 µg/mL
MIC (Staphylococcus aureus [4]; [15]): 0.125 µg/mL (≈ 0.346 µM)
MIC (Staphylococcus aureus [4]): 0.25 µg/mL (≈ 0.692 µM)
MIC (Staphylococcus aureus [6]): 0.25 µg/mL (≈ 0.692 µM)
MIC (Staphylococcus aureus [2]): 32 µg/mL (≈ 88.6 µM)
MIC (Staphylococcus aureus [7]): 0.125 µg/mL (≈ 0.346 µM)
MIC (Staphylococcus aureus [8]): 32 µg/mL (≈ 88.6 µM)
MIC (Staphylococcus aureus [9]): 32 µg/mL (≈ 88.6 µM)
MIC (Klebsiella pneumoniae): 64 µg/mL (≈ 177 µM)
MIC (Staphylococcus aureus [10]): 0.125 µg/mL (≈ 0.346 µM)
MIC (Staphylococcus aureus [11]): 16 µg/mL (≈ 44.3 µM)
MIC (Staphylococcus aureus [12]): 16 µg/mL (≈ 44.3 µM)
MIC (Staphylococcus aureus [13]): 4 µg/mL (≈ 11.1 µM)
MIC (Staphylococcus aureus [5]): 0.125 µg/mL
MIC (Staphylococcus aureus [14]): 4 µg/mL (≈ 11.1 µM)

C[C@@H](O)[C@H]1C(=O)N2C(C(=O)O)=C(S[C@@H]3CN[C@H](C(=O)N(C)C)C3)[C@H](C)[C@H]12 [MEROPENEM]
MIC (Staphylococcus aureus [1]): 64 µg/mL (≈ 167 µM)
MIC (Staphylococcus aureus [4]; [15]): 0.063 µg/mL (≈ 0.164 µM)
MIC (Staphylococcus aureus [6]): 4 µg/mL (≈ 10.4 µM)
MIC (Staphylococcus aureus [2]): 8 µg/mL (≈ 20.9 µM)
MIC (Staphylococcus aureus [7]): 0.125 µg/mL (≈ 0.326 µM)
MIC (Staphylococcus aureus [8]): 64 µg/mL (≈ 167 µM)
MIC (Staphylococcus aureus [9]): 64 µg/mL (≈ 167 µM)
MIC (Staphylococcus aureus [10]): 1 µg/mL (≈ 2.61 µM)
MIC (Staphylococcus aureus [11]): 64 µg/mL (≈ 167 µM)
MIC (Staphylococcus aureus [12]): 64 µg/mL (≈ 167 µM)
MIC (Staphylococcus aureus [13]): 8 µg/mL (≈ 20.9 µM)
MIC (Staphylococcus aureus [5]): 0.63 µg/mL
MIC (Staphylococcus aureus [14]): 8 µg/mL (≈ 20.9 µM)
